Source: ChEMBL document CHEMBL4602658, “Stilbenes with Potent Protein Tyrosine Phosphatase-1B Inhibitory Activity from the Roots of Polygonum multiflorum” (J Nat Prod, 2020)
pIC50, pKi: −log10 of the molar value. The source made the active and inactive calls. No cut-off for these calls is given here.

Assays:
[1] = Antioxidant activity assessed as DPPH radical scavenging activity; type: functional
[2] = biological target: T1, Tyrosine-protein phosphatase non-receptor type 1 (Homo sapiens, UniProt P18031); experiment: Inhibition of PTP1B (unknown origin) assessed as decrease in p-nitrophenolate formation using pNPP as substrate incubated for 15 mins by spectrophotometric method
T1 sequence (P18031 whole entry): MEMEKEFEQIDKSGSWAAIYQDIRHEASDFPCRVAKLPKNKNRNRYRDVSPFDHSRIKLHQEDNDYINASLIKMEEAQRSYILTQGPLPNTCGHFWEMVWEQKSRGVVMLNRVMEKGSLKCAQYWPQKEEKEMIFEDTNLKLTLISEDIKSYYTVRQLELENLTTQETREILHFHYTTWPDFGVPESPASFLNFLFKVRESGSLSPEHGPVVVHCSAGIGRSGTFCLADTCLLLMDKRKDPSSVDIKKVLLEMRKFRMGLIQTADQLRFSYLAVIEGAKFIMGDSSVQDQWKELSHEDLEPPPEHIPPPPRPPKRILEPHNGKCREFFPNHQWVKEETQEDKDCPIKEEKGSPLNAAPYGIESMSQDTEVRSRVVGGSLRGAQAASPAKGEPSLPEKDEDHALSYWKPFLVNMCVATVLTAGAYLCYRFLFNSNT

[3] = biological target: T2, Tyrosine-protein phosphatase non-receptor type 1 (Homo sapiens) (UniProt P18031); experiment: Noncompetitive inhibition of PTP1B (unknown origin) assessed as decrease in p-nitrophenolate formation using pNPP as substrate by Lineweaver-Burk plot analysis
T2 sequence (whole entry): T1 sequence (P18031 whole entry)
Procedure, shortened: (§1)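 Kinetic analysis of human recombinant PTP1B with p-NPP substrate, run at several inhibitor levels. Ki was obtained from Dixon plots, and the inhibition mode from Lineweaver–Burk plots.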

[4] = biological target: T1, Tyrosine-protein phosphatase non-receptor type 1; experiment: Inhibition of PTP1B (unknown origin) assessed as decrease in p-nitrophenolate formation using pNPP as substrate by Dixon plot analysis; procedure, shortened: as §1

Row | pIC50 [2] | SMILES | further results
1 | 4.92 | Oc1ccc(/C=C/c2cc(O)cc(O)c2O)cc1 | pIC50 [1]: 3.40
2 | < 4.30 | OC[C@H]1O[C@@H](Oc2c(O)cc(O)cc2/C=C/c2ccc(O)cc2)[C@H](O)[C@@H](O)[C@@H]1O | pIC50 [1]: 1.40
3 | < 4.30 | C[C@@H]1O[C@@H](Oc2c(O)cc(O)cc2/C=C/c2ccc(O)cc2)[C@H](O)[C@H](O)[C@H]1O | 
4 | < 4.30 | Oc1ccc(/C=C/c2cc(O)cc(O)c2O[C@@H]2OC[C@@H](O)[C@H](O)[C@H]2O)cc1 | 
5 | < 4.30 | OC[C@H]1O[C@@H](OC[C@H]2O[C@@H](Oc3c(O)cc(O)cc3/C=C/c3ccc(O)cc3)[C@H](O)[C@@H](O)[C@@H]2O)[C@H](O)[C@@H](O)[C@@H]1O | 
6 | 4.46 | OC[C@H]1O[C@@H](Oc2c(O)cc(O)cc2/C=C/c2ccc3c(c2)[C@@H](c2cc(O)cc(O)c2O[C@@H]2O[C@H](CO)[C@@H](O)[C@H](O)[C@H]2O)[C@H](c2ccc(O)cc2)O3)[C@H](O)[C@@H](O)[C@@H]1O | 
7 | < 4.30 | O=COC[C@H]1O[C@@H](Oc2c(O)cc(O)cc2/C=C/c2ccc(O)cc2)[C@H](O)[C@@H](O)[C@@H]1O | 
8 | < 4.30 | OC[C@H]1O[C@@H](Oc2c(O)cc(O)cc2[C@H]2c3c(cc(O)c(O[C@@H]4O[C@H](CO)[C@@H](O)[C@H](O)[C@H]4O)c3/C=C/c3ccc(O)cc3)O[C@@H]2c2ccc(O)cc2)[C@H](O)[C@@H](O)[C@@H]1O | 
9 | < 4.30 | CC(=O)OC[C@H]1O[C@@H](Oc2c(O)cc(O)cc2/C=C/c2ccc(O)cc2)[C@H](O)[C@@H](O)[C@@H]1O | 
10 | < 4.30 | COc1cc(/C=C/C(=O)O[C@H]2[C@H](Oc3c(O)cc(O)cc3/C=C/c3ccc(O)cc3)O[C@H](CO)[C@@H](O)[C@@H]2O)ccc1O | 
11 | 4.49 | OC[C@H]1O[C@@H](Oc2c(O)cc(O)cc2/C=C/c2ccc3c(c2)[C@H](c2cc(O)cc(O)c2O[C@@H]2O[C@H](CO)[C@@H](O)[C@H](O)[C@H]2O)[C@@H](c2ccc(O)cc2)O3)[C@H](O)[C@@H](O)[C@@H]1O | 
12 | < 4.30 | O=C(O)c1cc(O)cc(O)c1C(=O)Cc1ccc(O)cc1 | 
13 | 5.72 | Oc1ccc([C@@H]2Oc3ccc(/C=C/c4cc(O)cc(O)c4O)cc3[C@H]2c2cc(O)cc(O)c2O)cc1 | inhibition [3]: Active; pKi [4]: 6.04
14 | 4.42 | CC(=O)O[C@@H]1[C@@H](O)[C@H](Oc2c(O)cc(O)cc2/C=C/c2ccc(O)cc2)O[C@H](CO)[C@H]1O | 
15 | 5.68 | Oc1ccc([C@H]2Oc3ccc(/C=C/c4cc(O)cc(O)c4O)cc3[C@@H]2c2cc(O)cc(O)c2O)cc1 | inhibition [3]: Active; pKi [4]: 5.99
16 | < 4.30 | Oc1ccc(/C=C/c2cc(O)cc(O)c2)cc1 [RESVERATROL] | 
17 | < 4.30 | COc1cc([C@@H]2CC(=O)Oc3cc(O)c(O[C@@H]4O[C@H](CO)[C@@H](O)[C@H](O)[C@H]4O)c(/C=C/c4ccc(O)cc4)c32)ccc1O | 
18 | 4.56 | COc1cc(/C=C/C(=O)O[C@@H]2[C@@H](O)[C@H](Oc3c(O)cc(O)cc3/C=C/c3ccc(O)cc3)O[C@H](CO)[C@H]2O)ccc1O | 
19 | < 4.30 | O=C(O[C@H]1[C@H](Oc2c(O)cc(O)cc2/C=C/c2ccc(O)cc2)O[C@H](CO)[C@@H](O)[C@@H]1O)c1cc(O)c(O)c(O)c1 | 
